According to ChEMBL document CHEMBL2021777 (J Med Chem, 2012):
Activity calls are given as the source filed them. No cut-off for these calls is given here.

Assays:
[1] = biological target: T1, Muscarinic acetylcholine receptor M5 (Homo sapiens) (UniProt P08912); assay: Displacement of [3H]QNB from M5 receptor at 10 uM
T1 sequence (whole entry): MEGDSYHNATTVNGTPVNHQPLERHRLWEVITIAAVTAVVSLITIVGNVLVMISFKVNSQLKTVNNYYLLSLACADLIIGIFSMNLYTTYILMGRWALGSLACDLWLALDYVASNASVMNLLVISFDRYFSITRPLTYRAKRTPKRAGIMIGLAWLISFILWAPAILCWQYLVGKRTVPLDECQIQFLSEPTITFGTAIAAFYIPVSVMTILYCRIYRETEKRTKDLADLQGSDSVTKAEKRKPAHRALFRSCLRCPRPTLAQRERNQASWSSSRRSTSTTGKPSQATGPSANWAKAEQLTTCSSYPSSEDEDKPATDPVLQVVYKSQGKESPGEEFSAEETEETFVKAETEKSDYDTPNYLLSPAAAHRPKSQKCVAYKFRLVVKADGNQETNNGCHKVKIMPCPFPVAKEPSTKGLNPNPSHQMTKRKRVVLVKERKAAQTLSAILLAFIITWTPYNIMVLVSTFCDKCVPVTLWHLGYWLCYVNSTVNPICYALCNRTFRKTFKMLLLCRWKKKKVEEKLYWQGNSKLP

[2] = biological target: Cytochrome P450 2C19 (Homo sapiens, UniProt P33261); assay: Inhibition of CYP2C19 up to 10 uM; format: ADME
In short: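 Percent inhibition of CYP isoforms (CYP1A, CYP2C9, CYP2C19, CYP2D6, CYP3A; CYP1A2 reported) with test compound at concentrations up to 10 μM.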

[3] = biological target: T2, Alpha-2B adrenergic receptor (Homo sapiens) (UniProt P18089); assay: Displacement of [3H]Clonidine from alpha2B adrenergic receptor at 10 uM
T2 sequence (whole entry): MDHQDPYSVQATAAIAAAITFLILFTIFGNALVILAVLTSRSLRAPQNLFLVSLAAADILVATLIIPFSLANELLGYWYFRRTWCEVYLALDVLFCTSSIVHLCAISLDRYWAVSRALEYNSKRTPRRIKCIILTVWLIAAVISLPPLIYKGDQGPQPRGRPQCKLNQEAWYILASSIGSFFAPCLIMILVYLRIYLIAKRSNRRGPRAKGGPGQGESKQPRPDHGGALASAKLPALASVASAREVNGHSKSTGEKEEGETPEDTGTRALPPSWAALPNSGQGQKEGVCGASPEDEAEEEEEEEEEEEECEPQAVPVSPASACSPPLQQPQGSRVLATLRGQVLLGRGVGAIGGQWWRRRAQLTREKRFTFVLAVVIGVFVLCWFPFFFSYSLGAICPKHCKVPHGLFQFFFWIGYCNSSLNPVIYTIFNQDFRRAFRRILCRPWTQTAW

[4] = biological target: Sodium-dependent dopamine transporter (Homo sapiens) (UniProt Q01959); assay: Displacement of [3H]WIN35428 from DAT at 10 uM
[5] = biological target: T3, 5-hydroxytryptamine receptor 1A (Homo sapiens) (UniProt P08908); assay: Displacement of [3H]8-OH-DPAT from 5-HT1A at 10 uM
T3 sequence (whole entry): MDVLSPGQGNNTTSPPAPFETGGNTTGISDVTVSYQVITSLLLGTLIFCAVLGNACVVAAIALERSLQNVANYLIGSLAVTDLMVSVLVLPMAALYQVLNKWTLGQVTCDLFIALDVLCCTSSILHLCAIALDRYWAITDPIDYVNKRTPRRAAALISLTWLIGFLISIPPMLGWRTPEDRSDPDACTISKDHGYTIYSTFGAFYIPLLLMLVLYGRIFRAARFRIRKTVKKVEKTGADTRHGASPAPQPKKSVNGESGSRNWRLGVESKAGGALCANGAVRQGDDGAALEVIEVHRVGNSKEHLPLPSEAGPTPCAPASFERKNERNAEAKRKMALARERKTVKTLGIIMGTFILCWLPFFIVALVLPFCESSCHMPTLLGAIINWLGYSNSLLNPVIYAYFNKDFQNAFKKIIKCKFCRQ

[6] = biological target: Neuronal acetylcholine receptors; alpha-3/beta-4, alpha-5, beta-2 (Homo sapiens) (UniProt P17787+P30926+P32297+P30532); assay: Agonist activity at alpha3beta4alpha5beta2 in human SH-SY5Y cells at 10 uM by 86Rb+ flux assay; format: functional, cell-based
In short: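 Human neuroblastoma SH-SY5Y cells endogenously express α3β4* nAChRs (α3, β4, probably α5, sometimes β2); their α7 receptors give no signal under these conditions. Cells were kept at low passage (1−26 from frozen stocks). Function was read as 86Rb+ efflux, with agonist and antagonist modes tested up to 10 μM.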

[7] = biological target: T4, Alpha-1B adrenergic receptor (Homo sapiens) (UniProt P35368); assay: Displacement of [3H]Prazosin from alpha1B adrenergic receptor at 10 uM
T4 sequence (whole entry): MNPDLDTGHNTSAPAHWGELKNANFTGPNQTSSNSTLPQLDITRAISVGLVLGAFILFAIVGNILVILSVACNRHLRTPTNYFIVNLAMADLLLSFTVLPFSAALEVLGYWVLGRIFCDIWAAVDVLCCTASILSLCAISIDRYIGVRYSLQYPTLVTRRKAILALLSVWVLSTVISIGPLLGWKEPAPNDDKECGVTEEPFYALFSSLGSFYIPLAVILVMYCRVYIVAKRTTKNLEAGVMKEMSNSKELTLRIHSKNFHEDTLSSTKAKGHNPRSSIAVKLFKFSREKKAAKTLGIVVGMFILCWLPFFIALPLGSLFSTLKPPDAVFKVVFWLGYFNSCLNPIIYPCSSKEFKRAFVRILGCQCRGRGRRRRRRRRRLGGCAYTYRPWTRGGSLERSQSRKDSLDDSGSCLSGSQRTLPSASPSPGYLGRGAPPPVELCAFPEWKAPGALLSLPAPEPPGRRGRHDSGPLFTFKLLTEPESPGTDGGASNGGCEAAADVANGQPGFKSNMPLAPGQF

[8] = system: Mus musculus; assay: Ex-vivo beta2* nAChR receptor occupancy in mouse brain at 10 mg/kg, ip administered 30 mins prior to testing; format: functional; settings: route intraperitoneal
In short: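 Mice dosed at 10 mg/kg, or water, by intraperitoneal injection 30 min before brain collection (the forced-swim time point); ex vivo β2*-nAChR occupancy measured in brain.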

[9] = biological target: Neuronal acetylcholine receptor; alpha3/beta2 (Rattus norvegicus, UniProt P04757+P12390); assay: Displacement of [3H] epibatidine from rat alpha3beta2 nAChR by beta scintillation counting; format: protein-complex assay
[10] = biological target: Histamine H2 receptor (Homo sapiens) (UniProt P25021); assay: Displacement of [3H]Tiotidine from H2 histamine receptor at 10 uM
[11] = biological target: Acetylcholine receptor; alpha1/beta1/delta/gamma (Homo sapiens) (UniProt P02708+P07510+P11230+Q07001); assay: Agonist activity at human alpha1beta1gammadelta nAChR expressed in TE671/RD cells at 10 uM by 86Rb+ flux assay; format: functional, cell-based
In short: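 Human clonal TE671/RD cells endogenously express muscle-type α1*-nAChRs (α1, β1, γ, δ). Cells were kept at low passage (1−26 from frozen stocks). Function was read as 86Rb+ efflux, with agonist and antagonist modes tested up to 10 μM.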

Cytochrome P450 2C19, sequence (P33261 whole entry, canonical isoform): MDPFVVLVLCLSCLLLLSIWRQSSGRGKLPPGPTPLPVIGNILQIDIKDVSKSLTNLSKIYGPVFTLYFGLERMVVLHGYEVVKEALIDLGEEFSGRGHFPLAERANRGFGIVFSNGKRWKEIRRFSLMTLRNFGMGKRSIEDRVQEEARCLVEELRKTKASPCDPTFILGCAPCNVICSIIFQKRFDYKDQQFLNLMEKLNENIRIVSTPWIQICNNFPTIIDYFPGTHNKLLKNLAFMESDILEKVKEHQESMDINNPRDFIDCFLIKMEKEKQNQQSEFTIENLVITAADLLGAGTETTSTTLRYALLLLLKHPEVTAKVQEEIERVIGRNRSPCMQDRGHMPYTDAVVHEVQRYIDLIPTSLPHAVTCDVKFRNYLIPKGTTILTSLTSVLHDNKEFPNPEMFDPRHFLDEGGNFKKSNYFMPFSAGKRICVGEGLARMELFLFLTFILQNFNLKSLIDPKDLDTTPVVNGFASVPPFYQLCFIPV
Sodium-dependent dopamine transporter (Homo sapiens), sequence (Q01959 whole entry): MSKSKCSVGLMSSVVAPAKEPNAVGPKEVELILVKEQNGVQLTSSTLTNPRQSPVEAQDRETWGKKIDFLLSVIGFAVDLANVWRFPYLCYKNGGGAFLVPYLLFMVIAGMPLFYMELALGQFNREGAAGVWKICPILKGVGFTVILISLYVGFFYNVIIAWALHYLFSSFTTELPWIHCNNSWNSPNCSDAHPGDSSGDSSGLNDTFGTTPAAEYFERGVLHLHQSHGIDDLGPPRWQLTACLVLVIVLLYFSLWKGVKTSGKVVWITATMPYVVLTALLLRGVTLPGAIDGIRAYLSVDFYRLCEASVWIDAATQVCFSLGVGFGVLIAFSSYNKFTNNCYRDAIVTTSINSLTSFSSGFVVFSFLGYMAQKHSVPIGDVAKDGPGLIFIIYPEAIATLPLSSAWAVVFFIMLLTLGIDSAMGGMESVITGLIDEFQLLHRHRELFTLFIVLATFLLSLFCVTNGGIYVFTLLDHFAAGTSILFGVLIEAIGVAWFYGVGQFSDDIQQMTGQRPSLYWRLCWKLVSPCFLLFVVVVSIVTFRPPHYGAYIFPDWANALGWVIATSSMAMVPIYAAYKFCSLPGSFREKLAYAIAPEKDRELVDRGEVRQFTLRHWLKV
Neuronal acetylcholine receptor; alpha3/beta2, sequence (P04757 whole entry): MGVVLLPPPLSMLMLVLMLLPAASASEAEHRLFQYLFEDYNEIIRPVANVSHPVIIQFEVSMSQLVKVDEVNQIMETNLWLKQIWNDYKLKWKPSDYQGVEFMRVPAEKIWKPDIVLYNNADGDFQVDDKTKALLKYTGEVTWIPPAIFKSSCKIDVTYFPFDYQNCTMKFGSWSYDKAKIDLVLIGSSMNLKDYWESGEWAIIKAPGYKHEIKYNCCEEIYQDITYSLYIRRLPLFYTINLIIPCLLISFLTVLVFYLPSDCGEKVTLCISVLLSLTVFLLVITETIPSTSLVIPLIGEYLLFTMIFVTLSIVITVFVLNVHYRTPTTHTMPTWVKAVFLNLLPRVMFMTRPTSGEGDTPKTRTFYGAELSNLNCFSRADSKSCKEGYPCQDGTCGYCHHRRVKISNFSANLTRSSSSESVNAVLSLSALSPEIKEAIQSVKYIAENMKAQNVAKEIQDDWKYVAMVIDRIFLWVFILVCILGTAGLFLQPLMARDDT
Neuronal acetylcholine receptor; alpha3/beta2, sequence (P12390 whole entry): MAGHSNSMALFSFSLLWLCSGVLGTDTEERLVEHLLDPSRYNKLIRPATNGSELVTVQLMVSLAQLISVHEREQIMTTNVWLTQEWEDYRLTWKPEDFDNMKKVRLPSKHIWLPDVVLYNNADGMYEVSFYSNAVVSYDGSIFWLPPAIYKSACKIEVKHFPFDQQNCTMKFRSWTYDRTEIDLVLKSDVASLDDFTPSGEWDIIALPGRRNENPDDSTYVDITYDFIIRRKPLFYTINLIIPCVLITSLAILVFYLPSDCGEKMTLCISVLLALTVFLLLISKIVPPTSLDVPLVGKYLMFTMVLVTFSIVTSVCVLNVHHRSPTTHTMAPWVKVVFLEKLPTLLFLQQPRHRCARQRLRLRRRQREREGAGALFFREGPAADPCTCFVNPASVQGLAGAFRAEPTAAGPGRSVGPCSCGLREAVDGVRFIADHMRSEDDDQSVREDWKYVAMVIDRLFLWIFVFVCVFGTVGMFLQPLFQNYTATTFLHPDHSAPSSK
Neuronal acetylcholine receptors; alpha-3/beta-4, alpha-5, beta-2 (Homo sapiens), sequence (P17787 whole entry, looked up): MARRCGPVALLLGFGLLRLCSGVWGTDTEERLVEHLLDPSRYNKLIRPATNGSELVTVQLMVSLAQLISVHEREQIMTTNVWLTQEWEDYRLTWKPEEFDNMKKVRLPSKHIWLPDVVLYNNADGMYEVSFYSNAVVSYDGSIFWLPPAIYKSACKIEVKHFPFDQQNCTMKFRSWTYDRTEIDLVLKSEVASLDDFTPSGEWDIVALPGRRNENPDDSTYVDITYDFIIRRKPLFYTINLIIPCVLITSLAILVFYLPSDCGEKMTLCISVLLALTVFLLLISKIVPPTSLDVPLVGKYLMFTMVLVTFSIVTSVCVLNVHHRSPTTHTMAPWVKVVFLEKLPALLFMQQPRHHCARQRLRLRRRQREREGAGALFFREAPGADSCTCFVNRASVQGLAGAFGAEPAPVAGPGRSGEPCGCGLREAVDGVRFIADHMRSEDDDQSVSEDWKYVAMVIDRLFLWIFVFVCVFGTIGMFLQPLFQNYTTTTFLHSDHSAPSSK
Neuronal acetylcholine receptors; alpha-3/beta-4, alpha-5, beta-2 (Homo sapiens), sequence (P30532 whole entry, looked up): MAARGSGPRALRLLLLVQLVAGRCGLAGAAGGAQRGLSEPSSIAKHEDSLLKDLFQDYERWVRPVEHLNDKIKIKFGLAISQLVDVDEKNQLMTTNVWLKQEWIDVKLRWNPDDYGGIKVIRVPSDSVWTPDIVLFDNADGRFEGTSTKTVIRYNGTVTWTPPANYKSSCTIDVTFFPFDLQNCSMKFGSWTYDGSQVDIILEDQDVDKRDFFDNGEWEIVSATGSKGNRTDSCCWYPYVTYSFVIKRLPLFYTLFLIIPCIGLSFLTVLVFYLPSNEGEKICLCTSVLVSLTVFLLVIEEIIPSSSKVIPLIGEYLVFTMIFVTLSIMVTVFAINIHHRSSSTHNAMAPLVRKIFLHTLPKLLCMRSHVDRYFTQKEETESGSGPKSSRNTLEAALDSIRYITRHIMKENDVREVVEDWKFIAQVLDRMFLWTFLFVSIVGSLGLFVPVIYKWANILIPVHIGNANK
Neuronal acetylcholine receptors; alpha-3/beta-4, alpha-5, beta-2 (Homo sapiens), sequence (P30926 whole entry, looked up): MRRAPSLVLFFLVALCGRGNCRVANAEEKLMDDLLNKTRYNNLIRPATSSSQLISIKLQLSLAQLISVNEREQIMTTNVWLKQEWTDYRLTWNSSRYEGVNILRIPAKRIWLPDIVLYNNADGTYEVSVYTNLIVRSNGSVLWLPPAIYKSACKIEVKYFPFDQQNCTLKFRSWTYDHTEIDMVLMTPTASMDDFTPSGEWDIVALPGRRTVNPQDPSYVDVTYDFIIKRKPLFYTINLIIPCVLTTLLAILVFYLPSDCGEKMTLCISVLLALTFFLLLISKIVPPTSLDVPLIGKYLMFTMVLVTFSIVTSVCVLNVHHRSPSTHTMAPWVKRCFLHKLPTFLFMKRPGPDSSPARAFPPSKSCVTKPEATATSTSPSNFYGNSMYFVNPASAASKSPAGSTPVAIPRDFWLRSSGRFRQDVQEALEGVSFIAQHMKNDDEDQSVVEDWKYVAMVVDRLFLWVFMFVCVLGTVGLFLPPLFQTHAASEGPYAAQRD
Neuronal acetylcholine receptors; alpha-3/beta-4, alpha-5, beta-2 (Homo sapiens), sequence (P32297 whole entry, looked up): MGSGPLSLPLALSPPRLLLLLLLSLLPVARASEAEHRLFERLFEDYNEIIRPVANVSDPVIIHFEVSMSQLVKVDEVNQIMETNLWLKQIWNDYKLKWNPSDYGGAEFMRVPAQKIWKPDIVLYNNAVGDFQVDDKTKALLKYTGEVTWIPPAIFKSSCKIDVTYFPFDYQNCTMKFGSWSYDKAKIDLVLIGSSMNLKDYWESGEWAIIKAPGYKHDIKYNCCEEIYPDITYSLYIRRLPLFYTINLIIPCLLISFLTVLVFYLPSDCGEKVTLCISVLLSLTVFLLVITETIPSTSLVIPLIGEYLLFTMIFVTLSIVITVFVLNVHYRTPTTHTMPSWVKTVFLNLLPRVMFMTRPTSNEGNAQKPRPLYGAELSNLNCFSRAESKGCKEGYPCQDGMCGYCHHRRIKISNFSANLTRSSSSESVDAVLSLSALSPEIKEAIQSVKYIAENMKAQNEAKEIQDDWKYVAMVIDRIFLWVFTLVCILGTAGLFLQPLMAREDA
Histamine H2 receptor (Homo sapiens), sequence (P25021 whole entry): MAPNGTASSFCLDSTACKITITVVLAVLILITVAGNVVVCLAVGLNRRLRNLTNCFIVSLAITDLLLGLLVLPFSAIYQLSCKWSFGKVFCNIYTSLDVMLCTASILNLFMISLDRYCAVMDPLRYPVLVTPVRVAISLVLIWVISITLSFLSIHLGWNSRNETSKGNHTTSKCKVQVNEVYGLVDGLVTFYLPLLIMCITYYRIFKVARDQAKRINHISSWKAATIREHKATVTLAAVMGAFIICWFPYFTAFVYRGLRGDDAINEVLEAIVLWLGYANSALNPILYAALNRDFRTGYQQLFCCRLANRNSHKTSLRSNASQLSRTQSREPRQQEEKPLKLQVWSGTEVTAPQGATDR

Row | Compound | inhibition [1] | inhibition (INH) [2] | inhibition [3] | inhibition [4] | inhibition [5] | Activity [6] | inhibition [7] | Activity [8] | Ki [9] | inhibition [10] | Activity [11]
1 | CNC(=O)OCC[C@H]1C[C@@H]1c1cncc(OC[C@@H]2CCN2)c1 | -8.7% | <= 25% | 12.4% | 63% | 25% | inactive | 14.1% | 65% | 9.8 nM | 14.6% | inactive
2 | OCC[C@H]1C[C@@H]1c1cncc(OC[C@@H]2CCN2)c1 | -4.4% | <= 25% | 9.9% | 43.7% | -7.7% | inactive | -4.5% | 85% | 3 nM | 18.4% | inactive
3 | COCC[C@H]1C[C@@H]1c1cncc(OC[C@@H]2CCN2)c1 | -1.1% | <= 25% | 16.4% | 21.7% | -7.2% | inactive | 8.6% | 85% | 2.4 nM | 26.2% | inactive
